Results: ChEMBL document CHEMBL1938287, “Design and synthesis of inhaled p38 inhibitors for the treatment of chronic obstructive pulmonary disease” (J Med Chem, 2011)
≈ marks a conversion by molar mass, not a printed value.

Assays:
[1] = Metabolic stability in human liver microsomes assessed as phase II glucuronidation in the presence of uridine diphosphate glucuronic acid and absence of NADPH; format: ADME, Microsome; settings: read-out: Stability
In short: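 Human liver microsomes incubated with the cofactor UDPGA and without NADPH, to assess phase II glucuronidation.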

[2] = Metabolic stability in human liver microsomes; format: ADME, Microsome; settings: read-out: Stability
[3] = Solubility in simulated lung fluid; format: physicochemical
[4] = Drug metabolism in dog liver microsomes; format: ADME, Canis lupus familiaris, Microsome
[5] = system: Liver microsomes; test: Drug metabolism in rat liver microsomes; format: ADME, Microsome
[6] = Lipophilicity, log D of the compound; format: physicochemical; settings: octanol/water
[7] = Half life in rat at 1 mg/kg, iv; format: ADME, organism-based; parameters: dose 1 mg/kg, route intravenous; settings: in vivo
In short: (§1)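 Intravenous pharmacokinetics in rats from a 1 mg/kg dose; blood sampled.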

[8] = species on record: Rattus norvegicus; test: Unbound clearance in rat; format: ADME, organism-based; settings: in vivo
[9] = Volume of distribution at steady state in rat at 1 mg/kg, iv; format: ADME, organism-based; parameters: dose 1 mg/kg, route intravenous; settings: in vivo, read-out: Vdss
[10] = species on record: Canis familiaris; test: Unbound clearance in dog; format: ADME, organism-based, Canis lupus familiaris; settings: in vivo
[11] = Oral bioavailability in rat at 0.5 mg/kg; format: ADME, organism-based; settings: in vivo
In short: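 Oral pharmacokinetics in rats from a 0.5 mg/kg dose; blood sampled.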

[12] = system: Liver microsomes; test: Drug metabolism in human liver microsomes; format: ADME, Microsome
[13] = Clearance in rat at 1 mg/kg, iv; format: ADME, organism-based; parameters: dose 1 mg/kg, route intravenous; settings: in vivo; in short: as §1
[14] = Volume of distribution at steady state in dog at 0.5 mg/kg, iv; format: ADME, organism-based, Canis lupus familiaris; parameters: dose 0.5 mg/kg, route intravenous; settings: in vivo, read-out: Vdss
[15] = Half life in dog at 0.5 mg/kg, iv; format: ADME, organism-based, Canis lupus familiaris; parameters: dose 0.5 mg/kg, route intravenous; settings: in vivo
In short: (§2)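 Intravenous pharmacokinetics in dogs from a 0.5 mg/kg dose; blood sampled.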

[16] = Dissociation constant, pKa of the compound; format: physicochemical
[17] = Aqueous solubility of the compound; format: physicochemical
[18] = Clearance in dog at 0.5 mg/kg, iv; format: ADME, organism-based, Canis lupus familiaris; parameters: dose 0.5 mg/kg, route intravenous; settings: in vivo; in short: as §2
[19] = Oral bioavailability in rat at 3 mg/kg; format: ADME, organism-based; settings: in vivo
In short: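 Oral pharmacokinetics in rats from a 3 mg/kg dose.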

[20] = Intrinsic clearance in rat liver microsomes; format: ADME, Microsome; settings: read-out: CLH

| microsomal CLint [1] [µL/min/mg] | microsomal CLint [2] [µL/min/mg] | other results | SMILES |
| --- | --- | --- | --- |
| 1.7 | > 320 | – | CSC(C)(C)c1cc(NC(=O)NCc2ccccc2Sc2ccc3nnc(C(C)C)n3c2)n(-c2ccccc2)n1 |
| – | – | solubility [3]: 0.5 µg/mL (≈ 1.12 µM) | C[C@@H]1C[C@H]2[C@@H]3C[C@H](F)C4=CC(=O)C=C[C@]4(C)[C@@]3(F)[C@@H](O)C[C@]2(C)[C@@]1(O)C(=O)SCF [FLUTICASONE] |
| 11 | 304 | – | CSc1ccccc1-c1nnc2ccc(Sc3ccccc3CNC(=O)Nc3cc(C(C)(C)C)nn3-c3cccc(O)c3)cn12 |
| 155 | > 287 | – | CC(C)c1nnc2ccc(Sc3ccccc3CNC(=O)Nc3cc(C(C)(C)C)nn3-c3ccc(O)c(Cl)c3)cn12 |
| 43 | > 440 | – | Cc1ccc(-n2nc(C(C)(C)C)cc2NC(=O)NCc2ccccc2Sc2ccc3nnc(-c4cc(O)ccc4Cl)n3c2)cc1 |
| – | 279 | – | Cc1ccc(-n2nc(C(C)(C)C)cc2NC(=O)NCc2ccccc2Sc2ccc3nnc(-c4ccccc4O)n3c2)cc1 |
| 130 | 202 | – | CC(C)(C)c1cc(NC(=O)NCc2ccccc2Sc2ccc3nnc(-c4ccccc4OCCO)n3c2)n(-c2ccc(O)c(Cl)c2)n1 |
| 310 | > 440 | – | CSCC(C)(C)c1cc(NC(=O)NCc2ccccc2Sc2ccc3nnc(-c4ccccc4OCCO)n3c2)n(-c2ccc(O)c(Cl)c2)n1 |
| – | 196 | – | CC(C)c1nnc2ccc(Sc3ccccc3CNC(=O)Nc3cc(C(C)(C)C)nn3-c3ccc(O)cc3)cn12 |
| 27 | > 440 | – | CSCC(C)(C)c1cc(NC(=O)NCc2ccccc2Sc2ccc3nnc(-c4ccccc4O)n3c2)n(-c2ccccc2)n1 |
| 205 | > 347 | Drug metabolism [4]: Active; Drug metabolism [5]: Active; logD [6]: > 4.1; half-life [7]: 1 h; CL free [8]: 33000 mL/min/kg; Vd [9]: 0.19 L/kg; CL free [10]: 15000 mL/min/kg; bioavailability [11]: < 5%; Drug metabolism [12]: Active; clearance [13]: 33.8 mL/min/kg; Vd [14]: 0.06 L/kg; half-life [15]: 0.5 h; pKa [16]: 7.45; solubility [17]: < 100 µg/mL; clearance [18]: 13.1 mL/min/kg | CC(C)(C)c1cc(NC(=O)NCc2ccccc2Sc2ccc3nnc(-c4ccccc4SCCO)n3c2)n(-c2ccc(O)c(Cl)c2)n1 [PF-03715455] |
| 66 | 303 | – | CC(C)c1nnc2ccc(Sc3ccccc3CNC(=O)Nc3cc(C(C)(C)C)nn3-c3ccc(Cl)c(O)c3)cn12 |
| 2 | > 440 | bioavailability [19]: < 5%; microsomal CLint [20]: 200 µL/min/mg; half-life [7]: 1 h; CL free [8]: > 9600 mL/min/kg; Vd [9]: 0.9 L/kg; clearance [13]: 77 mL/min/kg | CSC(C)(C)c1cc(NC(=O)NCc2ccccc2Sc2ccc3nnc(C(C)C)n3c2)n(-c2cccc(O)c2)n1 |
| 53 | > 285 | – | CC(C)(C)c1cc(NC(=O)NCc2ccccc2Sc2ccc3nnc(-c4cc(O)ccc4Cl)n3c2)n(-c2cccc(OCCO)c2)n1 |
| 4 | > 440 | – | CC(C)(C)c1cc(NC(=O)NCc2ccccc2Sc2ccc3nnc(-c4ccccc4SCCO)n3c2)n(-c2cccc(O)c2)n1 |
| 41 | 126 | – | Cc1cccc(-n2nc(C(C)(C)C)cc2NC(=O)NCc2ccccc2Sc2ccc3nnc(-c4cccc(Cl)c4O)n3c2)c1 |
| – | 385 | – | CC(C)c1nnc2ccc(Sc3ccccc3CNC(=O)Nc3cc(C(C)(C)C)nn3-c3cccc(O)c3)cn12 |
| 264 | – | – | CSCC(C)(C)c1cc(NC(=O)NCc2ccccc2Sc2ccc3nnc(-c4ccccc4SCCO)n3c2)n(-c2ccc(O)c(Cl)c2)n1 |
| – | > 440 | – | CC(C)(C)c1cc(NC(=O)NCc2ccccc2Sc2ccc3nnc(-c4ccccc4OCCO)n3c2)n(-c2ccc(O)c(F)c2)n1 |
| 8 | > 287 | solubility [3]: 1 µg/mL (≈ 1.54 µM) | CC(C)(C)c1cc(NC(=O)NCc2ccccc2Sc2ccc3nnc(-c4ccccc4O)n3c2)n(-c2cccc(OCCO)c2)n1 |
| – | > 320 | – | CC(C)c1nnc2ccc(Sc3ccccc3CNC(=O)Nc3cc(C(C)(C)C)nn3-c3ccccc3)cn12 |
| – | 132 | – | Cc1ccc(-n2nc(C(C)(C)C)cc2NC(=O)NCc2ccccc2Sc2ccc3nnc(-c4ccc(O)cc4Cl)n3c2)cc1 |
| 47 | > 216 | – | CSCC(C)(C)c1cc(NC(=O)NCc2ccccc2Sc2ccc3nnc(-c4cc(O)ccc4Cl)n3c2)n(-c2cccc(OCCO)c2)n1 |
| – | > 320 | – | CC(C)(C)c1cc(NC(=O)NCc2ccccc2Sc2ccc3nnc(-c4ccccc4OCCO)n3c2)n(-c2cccc(O)c2)n1 |
| 70 | 232 | – | CC(C)(C)c1cc(NC(=O)NCc2ccccc2Sc2ccc3nnc(-c4ccccc4OCCO)n3c2)n(-c2ccc(Cl)c(O)c2)n1 |
